This passage reports IC50 and Ki results from ChEMBL document CHEMBL1250488, “Structural and functional basis of resistance to neuraminidase inhibitors of influenza B viruses” (J Med Chem, 2010).

Molecules are shown by their SMILES.

Assay [1] can be described thus: Inhibition of Influenza B virus (B/Perth/211/2001) recombinant neuraminidase E197 mutant expressed in Sf21 insect cells after 60 mins by MUNANA based assay. The procedure, abridged: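 The enzyme source was virus grown in cell culture and solubilized in 1% CHAPS (final), then titrated to give similar fluorescence. Inhibitor (serial log10 dilutions in water, 0.01–10000 nM; one inhibitor 0.01–10000 μM) was added together with 100 μM MUNANA, with no preincubation. Fluorescence was read every minute for 60 min without stop solution. […] Duplicates.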

The nature of assay [2]: Inhibition of Influenza B virus (B/Perth/211/2001) recombinant neuraminidase E197 mutant expressed in Sf21 insect cells preincubated for 30 mins measured after 60 mins by MUNANA based assay. The essentials: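 Virus detergent extract (1% CHAPS final, titrated to similar fluorescence) was preincubated for 30 min with inhibitor (serial log10 dilutions in water, 0.01–10000 nM; one inhibitor 0.01–10000 μM). 100 μM MUNANA was then added and fluorescence read every minute for 60 min without stop solution. […] Duplicates.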

The IC50 is the concentration at which inhibition is half-maximal. As for `O=C(O)C1(F)O[C@H]([C@H](O)[C@H](O)CO)[C@H](O)[C@@H](O)C1F` (some centres not stated), the IC50 in assay [1] was 19400 nM.

One may read the Ki as a measure of affinity in units of concentration, obtained from inhibition or displacement. With `CCOC(=O)C1=C[C@@H](OC(CC)CC)[C@H](NC(C)=O)[C@@H](N)C1` [OSELTAMIVIR], in assay [1], the IC50 is 660 nM and the Ki stood at 84 nM.

Regarding `CCC(CC)[C@H](NC(C)=O)[C@@H]1[C@H](O)[C@@H](C(=O)O)C[C@H]1NC(=N)N` [PERAMIVIR ANHYDROUS], in assay [1], the IC50 stood at 75.2 nM and the Ki came to 8.3 nM. In assay [2], the IC50 turned out to be 41.5 nM and the Ki stood at 8.2 nM.
